In the library only some 1.9% were active in any assay of this set; here they are far more common.
Cneo AK release: causes C. neoformans cell lysis; adenylate kinase release luminescence, 4 h; normalised: neutral wells 0, clomiphene wells 100; lysis activity, % at 15 µM; hit rate 0.2% among 360,000; AID 651654;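 active = mean lysis activity across replicates of at least 80%, whatever share of replicates individually reach that level; inactive = mean lysis activity below 80%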
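Schedule: static 4 h at 37 °C with compound, 1 h detection; system: C. neoformans cells; benchmarks: Clomiphene as positive control; buffer or medium: fresh YPD medium; measure: luminescence rise reflecting yeast cell lysis; measured by: luminescent adenylate kinase detection reagent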
XiGFP reactiv: activators of X-chromosome reactivation in mouse fibroblasts | AID 743238 | activation, % at 7.58 µM | XiGFP mouse fibroblasts, % GFP-positive cells imaging, 3 d; cells co-treated with 5-aza-dC sensitizer; scaled so ellipticine positive control = 100% | hit rate 0.055% among 360,000;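 active = mean normalized replicate activation at least 10% and every replicate at or above 10%; inconclusive = only one of the two criteria met; inactive = mean below 10% and not all replicates reach 10%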;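 also: 0% = median of on-plate neutral control wells and 100% = ellipticine 6 µM median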
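System: 68-5-11 XiGFP fibroblast line; Timing: 3 days compound exposure; Compound dosing: one concentration, pinned; Benchmarks: positive control ellipticine, 6 µM final; Buffer or medium: DMEM containing 5-aza-dC.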
PGC1a acetyl inh: lowers PGC1a acetylation signal in U2OS cells | inhibition, % at 15.6 µM | AlphaScreen anti-acetyl-lysine; with virally co-expressed GCN5 acetyltransferase | AID 651687 | hit rate 0.17% among 350,000;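 active = every replicate shows inhibition of at least 40%; inconclusive = mean inhibition at least 40% but some replicate below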;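 also: 0% = neutral control wells and 100% = positive control wells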
F508del corr: CFTR F508del correction in bronchial cells. AID 720511. hit rate 0.36% among 350,000. CFBE cells, YFP halide quenching; stimulated with forskolin plus potentiator P3; % fluorescence drop versus neutral controls. activity (quench increase), % at 7.58 µM;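 active = mean added fluorescence quench of at least 8% versus neutral control, with both replicates also reaching 8%; inconclusive = only one of the mean or replicate conditions met; inactive = mean below 8% and not both replicates reaching 8%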;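 also: cells transiently co-express mutant CFTR-F508del with the halide-sensitive YFP; corrector assay measuring rescue of mutant channel to the surface after 24 h compound exposure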
DENV2 CPE: protects cells from dengue virus 2 cytopathic effect; DENV2-infected cells, cytopathic effect rescue, plate reader; CPE inhibition, % at 9.99 µM; hit rate 1.7% among 350,000; AID 651640; in the data active = CPE inhibition above about 20%, passing the limit was not always enough; inconclusive = no clear call, values can overlap the other calls; tested in BHK-21 cells;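 also: 0% = median of neutral control wells and 100% = median of positive control wells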
FN deposition inh: fibronectin deposition inhibition; AH1F fibroblasts, Alexa488-fibronectin deposition fluorescence, overnight; inhibition, % at 12.6 µM; hit rate 0.086% among 350,000;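 active = mean inhibition across replicates of 30% or more, regardless of how many single replicates reach that level; inconclusive = mean under 30% yet at least half of replicates reach 30%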;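 also: positive control wells lacked labelled fibronectin entirely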
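Material: AH1F fibroblast monolayer depositing Alexa488-labelled fibronectin into matrix | Input: 10000 AH1F cells/well | Medium: DMEM plus 2% serum, read in PBS | Reagent: Alexa488-fibronectin, 24 nM final in well | Compound dosing: One dose per compound, pinned | Schedule: 1 h adhesion, overnight exposure | Measured by: Fluorescence at 485 nm excitation, 525 nm emission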
* = called active by the depositor; ? = inconclusive; / = no result shown.

SMILES | Cneo AK release | XiGFP reactiv | PGC1a acetyl inh | F508del corr | DENV2 CPE | FN deposition inh
CCOC(=O)c1ccc(S(=O)(=O)N2CCN(C(=O)CSc3nc4ccccc4o3)CC2)cc1 | -1 | 0 | -8 | / | 29* | -6
Cc1cccc(N2CCN(C(C(=O)NCc3ccccc3)c3ccco3)CC2)c1C (configuration not stated) | / | 0 | / | -3 | 3 | -4
CCCN(C)C[C@H]1Oc2cc(C#Cc3ccccc3)ccc2S(=O)(=O)N([C@H](C)CO)C[C@H]1C | 6 | -1 | -9 | -2 | 2 | -24
COc1ccc2c3c([nH]c2c1)[C@@H](CO)N(S(C)(=O)=O)CC31CCN(Cc2cccc(F)c2)CC1 | / | 1 | -9 | 5 | -31 | /
O=C(Cc1ccccn1)N1CC(=O)N2[C@H](C1)[C@@H](c1ccc(C#CC3CCCCC3)cc1)[C@@H]2CO | / | 0 | 5 | 2 | 5 | -11
C[C@@H]1CN([C@@H](C)CO)C(=O)c2cccc(NC(=O)Nc3ccccc3)c2O[C@@H]1CN(C)C(=O)Nc1ccc(C(F)(F)F)cc1 | -2 | -1 | 11 | 2 | 38* | /
COc1ccc(CN(C)C[C@H]2Oc3ccc(NS(=O)(=O)c4cccs4)cc3C(=O)N([C@@H](C)CO)C[C@H]2C)cc1 | / | 0 | 5 | -1 | 16 | 9
COCC#Cc1ccc([C@@H]2[C@H]3CN(Cc4ccccc4F)CCCCN3[C@H]2CO)cc1 | -1 | 0 | 5 | 4 | 47* | /
C[C@@H]1CN([C@@H](C)CO)C(=O)c2cc(-c3ccc(F)cc3)cnc2O[C@@H]1CN(C)CC1CC1 | 15 | 1 | 15 | -7 | 6 | 3
CCCN1CCN(CCCNC(=O)c2ccc3nc(N4CCC(C)CC4)sc3c2)CC1 | -3 | 0 | -6 | 0 | -7 | 6
COc1cccc(S(=O)(=O)Nc2ccc3c(c2)[C@@H]2C[C@H](CC(=O)N(C)C)O[C@@H](CO)[C@@H]2O3)c1 | 21 | 0 | 1 | -2 | 1 | -23
CN(Cc1ccccc1)S(=O)(=O)c1ccc(Cl)c(C(=O)OCC(=O)NC2CCS(=O)(=O)C2)c1 (configuration not stated) | -3 | 0 | -3 | 0 | 32* | 3
O=C(C(Cc1ccccc1)n1cccc1)N1CCCCCC1 (configuration not stated) | -2 | 0 | -20 | 1 | 4 | 0
COc1cccc(-c2ccc3c(c2)[C@H]2[C@H](CCN2C(=O)Nc2ccccc2OC)[C@H](CO)N3C)c1 | 2 | 0 | 6 | 1 | 15 | -22
CCC1CCCCN1S(=O)(=O)c1ccc(NC(=O)c2nc(S(C)(=O)=O)ncc2Cl)cc1 (configuration not stated) | -1 | 0 | / | 1 | 3 | 39*
Nc1ccccc1Oc1ncc(C(F)(F)F)cc1Cl | 0 | / | 46* | 0 | / | /
C[C@@H](NC(=O)C[C@@H]1C=C[C@@H](NC(=O)Nc2ccc3c(c2)OCO3)[C@H](CO)O1)c1ccccc1 | 20 | 0 | -1 | 3 | 13 | -1
Cc1cccc(-n2ncc3c(NC(C)C)ncnc32)c1 | -9 | 0 | 11 | -1 | -2 | 31*
O=C(N[C@H]1CC[C@H](CCn2cc(-c3ccccc3)nn2)O[C@H]1CO)c1cnccn1 | -2 | 0 | -2 | 0 | 9 | 17
CCOc1cccc(C2C(C(=O)c3ccco3)=C(O)C(=O)N2c2nnc(C)s2)c1 (configuration not stated) | 1 | 0 | 4 | 3 | 4 | -6
O=C(C1CCCCC1)N1CC(=O)N2[C@H](CO)[C@H](c3ccc(C#CCc4ccccc4)cc3)[C@H]2C1 | / | 0 | -15 | 1 | 25* | /
COc1ccc(Cc2c(-c3ccco3)nc3c(C)cc(Br)cn23)c(C)c1 | 0 | 0 | -5 | -4 | 23* | 0
CCOC(=O)c1cc(S(=O)(=O)N2CCc3ccccc32)cn1C | 3 | 0 | 2 | -1 | 39* | -3
CN(C)CC(=O)N[C@@H]1C=C[C@@H](CC(=O)NCCN2CCCCC2)O[C@H]1CO | 52 | 0 | -11 | 3 | 4 | -6
CCCCN1C=C(C(C)=O)C(=O)CC1 | 1 | 0 | 6 | 1 | 47* | 1
SMILES | Cneo AK release | XiGFP reactiv | PGC1a acetyl inh | F508del corr | DENV2 CPE | FN deposition inh
COc1ccc(-c2ccc3c(c2)[C@@H]2[C@@H](CCN2S(=O)(=O)c2ccc(OC)cc2)[C@@H](CO)N3)cc1 | -12 | 0 | -1 | -2 | -19 | 9
O=C(c1ccccn1)N1CC(=O)N2[C@@H](CO)[C@@H](c3ccc(C#Cc4ccccc4)cc3)[C@@H]2C1 | / | 0 | 0 | -2 | 3 | /
COc1ccc(S(=O)(=O)Cc2ccc(C(=O)N3CCN(c4cccc(C)c4)C(C)C3)o2)cc1 (configuration not stated) | 0 | 1 | -27 | 9.3* | -1 | -2
C[C@H](CO)N1C[C@H](C)[C@@H](CN(C)C(=O)c2cnccn2)Oc2ncc(C#CCC3CCCC3)cc2C1=O | 2 | 0 | -4 | 2 | 36* | -19
O=C(Nc1ccc(Cl)c(Cl)c1)N[C@@H]1CC[C@H](CCn2cc(C3CCCCC3)nn2)O[C@H]1CO | 0 | -1 | 4 | -1 | 11 | 11
COc1ccc(S(=O)(=O)Nc2ccc3c(c2)C(=O)N([C@@H](C)CO)C[C@H](C)[C@@H](CN(C)Cc2ccc4c(c2)OCO4)OCCCC[C@@H](C)O3)cc1 | 3 | 0 | -5 | 4 | 24* | 0
CCS(=O)(=O)Nc1ccc2c(c1)C(=O)N(C)[C@@H]1CC[C@@H](CC(=O)N3CCOCC3)O[C@@H]1CO2 | -3 | 0 | 4 | -2 | 0 | -1
O=C(COC(=O)c1ccc(Cl)nc1)Nc1ccc(N2CCCCC2)cc1 | -2 | 0 | / | -1 | 62* | -1
Cc1ccc(NC(=O)CN2CCC(NC(=O)c3cccc(F)c3)CC2)cc1C | 4 | 0 | 6 | -1 | 34* | -6
CCC(C)[C@H]1COCCS(=O)(=O)N1Cc1ccc(Br)cc1 (some centres not stated) | 0 | 0 | -10 | 1 | 100* | 10
COc1ccc(NC(=O)Nc2ccc3c(c2)C(=O)N([C@H](C)CO)C[C@H](C)[C@H](CN(C)C(=O)Nc2ccc4c(c2)OCO4)OCCCC[C@@H](C)O3)cc1 | -2 | 0 | -6 | 0 | 40* | /
C[C@H](CO)N1C[C@H](C)[C@@H](CN(C)S(=O)(=O)c2ccc(F)cc2)OCCCC[C@H](C)Oc2ccc(NS(C)(=O)=O)cc2C1=O | -1 | -1 | -6 | 0 | 27* | /
O=C(O)C[C@@H]1C[C@@H]2c3cc(NC(=O)CC4CC4)ccc3O[C@@H]2[C@@H](CO)O1 | -1 | 0 | 1 | 0 | -3 | -9
